Test results from ChEMBL document CHEMBL3525967, “In vitro glucuronidation of the antibacterial triclocarban and its oxidative metabolites” (Drug Metab Dispos, 2012).

How the values were obtained:
Type in all cases: ADME
[1] = biological target: T1, UDP-glucuronosyltransferase 1A6 (Homo sapiens, UniProt P19224); experiment: Drug metabolism assessed as human UGT1A6-mediated glucuronidation expressed in baculovirus infected insect sf9 cells incubated for 5 mins prior to UDPGA addition measured after 5 to 30 mins by LC-UV analysis
T1 sequence (P19224 whole entry): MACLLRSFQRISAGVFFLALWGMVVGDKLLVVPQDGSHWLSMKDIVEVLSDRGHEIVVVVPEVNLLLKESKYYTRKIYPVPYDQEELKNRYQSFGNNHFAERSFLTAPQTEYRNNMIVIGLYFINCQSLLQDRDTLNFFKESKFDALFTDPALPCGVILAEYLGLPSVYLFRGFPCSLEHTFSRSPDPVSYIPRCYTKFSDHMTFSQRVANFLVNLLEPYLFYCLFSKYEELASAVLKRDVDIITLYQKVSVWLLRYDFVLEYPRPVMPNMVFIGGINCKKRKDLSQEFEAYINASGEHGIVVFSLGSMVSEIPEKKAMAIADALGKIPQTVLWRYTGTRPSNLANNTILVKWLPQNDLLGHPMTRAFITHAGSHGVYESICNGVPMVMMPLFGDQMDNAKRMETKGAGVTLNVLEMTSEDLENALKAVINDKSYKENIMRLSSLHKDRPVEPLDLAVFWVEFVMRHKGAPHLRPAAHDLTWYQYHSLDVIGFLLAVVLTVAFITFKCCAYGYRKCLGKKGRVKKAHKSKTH
Outline: (§1)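 Microsomes or Sf-9 Supersomes (5 µg protein in 200 µL 100 mM potassium phosphate pH 7.4) pre-treated with alamethicin on ice 15 min; substrate 10 µM final (2% DMSO), MgCl2 and saccharolactone 10 mM each; 5 min preincubation at 37 °C, then UDPGA to start. Samples taken at 5, 10, 15, 30 min (or 2, 5, 10, 15 min) into ACN with internal standard; LC-UV-ESI-MS/MS.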

[2] = biological target: T2, UDP-glucuronosyltransferase 1A9 (Homo sapiens, UniProt O60656); experiment: Drug metabolism assessed as human UGT1A9-mediated glucuronidation expressed in baculovirus infected insect sf9 cells incubated for 5 mins prior to UDPGA addition measured after 5 to 30 mins by LC-UV analysis; outline: as §1
T2 sequence (O60656 whole entry): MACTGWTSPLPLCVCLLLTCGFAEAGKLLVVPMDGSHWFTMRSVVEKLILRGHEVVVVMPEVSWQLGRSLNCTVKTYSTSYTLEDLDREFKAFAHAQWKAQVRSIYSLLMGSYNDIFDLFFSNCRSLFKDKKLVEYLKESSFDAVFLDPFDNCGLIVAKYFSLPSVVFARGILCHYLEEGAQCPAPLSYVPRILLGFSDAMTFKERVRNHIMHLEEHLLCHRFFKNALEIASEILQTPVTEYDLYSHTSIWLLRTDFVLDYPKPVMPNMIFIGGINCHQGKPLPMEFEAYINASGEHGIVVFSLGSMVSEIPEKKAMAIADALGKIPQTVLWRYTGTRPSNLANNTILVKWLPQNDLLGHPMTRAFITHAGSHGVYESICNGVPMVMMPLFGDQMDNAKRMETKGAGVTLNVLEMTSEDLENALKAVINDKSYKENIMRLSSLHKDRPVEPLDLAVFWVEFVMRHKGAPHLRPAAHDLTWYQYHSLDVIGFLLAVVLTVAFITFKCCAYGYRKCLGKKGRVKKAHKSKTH

[3] = biological target: T3, UDP-glucuronosyltransferase 2B17 (Homo sapiens, UniProt O75795); experiment: Drug metabolism assessed as human UGT2B17-mediated glucuronidation expressed in baculovirus infected insect sf9 cells incubated for 5 mins prior to UDPGA addition measured after 5 to 30 mins by LC-UV analysis; outline: as §1
T3 sequence (O75795 whole entry): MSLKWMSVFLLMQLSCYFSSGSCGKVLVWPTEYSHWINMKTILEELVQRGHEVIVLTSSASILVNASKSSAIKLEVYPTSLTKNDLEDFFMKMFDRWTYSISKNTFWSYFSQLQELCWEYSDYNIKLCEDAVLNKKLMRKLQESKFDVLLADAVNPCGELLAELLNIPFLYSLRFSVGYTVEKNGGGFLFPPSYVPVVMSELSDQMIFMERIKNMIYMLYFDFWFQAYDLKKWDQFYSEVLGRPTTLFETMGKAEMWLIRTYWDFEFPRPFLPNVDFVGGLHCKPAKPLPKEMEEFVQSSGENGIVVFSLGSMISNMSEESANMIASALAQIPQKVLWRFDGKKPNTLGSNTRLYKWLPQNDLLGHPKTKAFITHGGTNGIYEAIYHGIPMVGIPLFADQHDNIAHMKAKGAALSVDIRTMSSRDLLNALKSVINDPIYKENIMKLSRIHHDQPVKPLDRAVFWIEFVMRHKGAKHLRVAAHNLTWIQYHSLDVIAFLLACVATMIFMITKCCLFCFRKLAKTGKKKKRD

[4] = Drug metabolism in human kidney microsomes assessed as glucuronidation incubated for 5 mins prior to UDPGA addition measured after 5 to 30 mins by LC-UV analysis; outline: as §1
[5] = biological target: T4, UDP-glucuronosyltransferase 1A10 (Homo sapiens, UniProt Q9HAW8); experiment: Drug metabolism assessed as human UGT1A10-mediated glucuronidation expressed in baculovirus infected insect sf9 cells incubated for 5 mins prior to UDPGA addition measured after 5 to 30 mins by LC-UV analysis; outline: as §1
T4 sequence (Q9HAW8 whole entry): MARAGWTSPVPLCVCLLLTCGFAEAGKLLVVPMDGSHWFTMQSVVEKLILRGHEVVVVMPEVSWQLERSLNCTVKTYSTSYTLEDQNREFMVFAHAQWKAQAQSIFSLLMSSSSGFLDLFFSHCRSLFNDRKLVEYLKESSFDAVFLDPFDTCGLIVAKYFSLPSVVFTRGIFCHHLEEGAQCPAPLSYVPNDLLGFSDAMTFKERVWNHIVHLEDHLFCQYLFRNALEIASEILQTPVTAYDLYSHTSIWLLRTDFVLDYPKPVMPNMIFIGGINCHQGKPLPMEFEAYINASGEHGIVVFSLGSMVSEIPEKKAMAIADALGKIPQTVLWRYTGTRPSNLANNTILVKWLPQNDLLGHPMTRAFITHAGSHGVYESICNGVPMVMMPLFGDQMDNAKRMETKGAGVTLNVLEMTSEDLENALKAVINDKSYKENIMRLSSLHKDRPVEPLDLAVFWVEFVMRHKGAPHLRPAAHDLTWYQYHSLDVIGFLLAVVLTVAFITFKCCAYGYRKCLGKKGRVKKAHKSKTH

Row | Compound | Drug metabolism [1] | Drug metabolism [2] [pmol/min/mg] | Drug metabolism [3] | Drug metabolism [4] [pmol/min/mg] | Drug metabolism [5] [pmol/min/mg] | Drug metabolism ([5]; BLD = below limit of detection)
1 | O=C(Nc1ccc(Cl)c(Cl)c1)Nc1ccc(Cl)cc1O | metabolite_not_detected | 1200 | metabolite_not_detected | 5600 | 210 | 
2 | O=C(Nc1ccc(Cl)cc1)Nc1cc(Cl)c(Cl)cc1O | metabolite_not_detected | 2400 | metabolite_not_detected | 7700 | 280 | 
3 | O=C(Nc1ccc(Cl)c(O)c1)Nc1ccc(Cl)c(Cl)c1 | metabolite_not_detected | 840 | metabolite_not_detected | 4200 |  | BLD
